ChEMBL document CHEMBL3046809, “Plant tissue distribution and chemical inactivation of six carnation viruses” (Crop Prot, 2007)
Activity calls are given as the source filed them. The calls are words filed in the database; no cut-off is given here.

Legend:
Assay type in all cases: functional, organism-based
[1] = test system: Carnation Italian ringspot virus; experiment: Antiviral activity against Carnation Italian ringspot virus infected as compound-treated sap in Saponaria vaccaria at 5% incubated for 60 secs prior to inoculation measured after 6 weeks in green house conditions by non-isotopic molecular hybridisation assay
Outline: (§1)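 Infected leaves ground in 30 mM phosphate buffer pH 7.0 with 0.5% PVP (1 g/5 ml) and clarified. Sap mixed 1:1 with chemical solution for 60 s; listed concentrations are final, after extract dilution. Buffer-only sap served as control. Treated sap rub-inoculated with carborundum onto three S. vaccaria cv. 'Pink Beauty' plants. Plants held in a greenhouse up to 6 weeks; infection scored by non-isotopic hybridisation.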

Carnation ringspot virus [2] = experiment: Antiviral activity against Carnation ringspot virus infected compound-treated sap in Saponaria vaccaria at 5% incubated for 60 secs prior to inoculation measured after 6 weeks in green house conditions by non-isotopic molecular hybridisation assay; outline: as §1
[3] = test system: Carnation vein mottle virus; experiment: Antiviral activity against Carnation vein mottle virus infected compound-treated sap in Saponaria vaccaria at 5% incubated for 60 secs prior to inoculation measured after 6 weeks in green house conditions by non-isotopic molecular hybridisation assay; outline: as §1
Carnation latent virus [4] = experiment: Antiviral activity against Carnation latent virus infected compound-treated sap in Saponaria vaccaria at 5% incubated for 60 secs prior to inoculation measured after 6 weeks in green house conditions by non-isotopic molecular hybridisation assay; outline: as §1
[5] = test system: Carnation etched ring virus; experiment: Antiviral activity against Carnation etched ring virus infected compound-treated sap in Saponaria vaccaria at 5% incubated for 60 secs prior to inoculation measured after 6 weeks in green house conditions by non-isotopic molecular hybridisation assay; outline: as §1
Carnation mottle virus [6] = experiment: Antiviral activity against Carnation mottle virus infected compound-treated sap in Saponaria vaccaria at 5% incubated for 60 secs prior to inoculation measured after 6 weeks in green house conditions by non-isotopic molecular hybridisation assay; outline: as §1
[7] = test system: Carnation Italian ringspot virus; experiment: Antiviral activity against Carnation Italian ringspot virus infected as compound-treated sap in Saponaria vaccaria at 3% incubated for 60 secs prior to inoculation measured after 6 weeks in green house conditions by non-isotopic molecular hybridisation assay; outline: as §1
[8] = test system: Carnation Italian ringspot virus; experiment: Antiviral activity against Carnation Italian ringspot virus infected compound-treated sap in Saponaria vaccaria at 7% incubated for 60 secs prior to inoculation measured after 6 weeks in green house conditions by non-isotopic molecular hybridisation assay; outline: as §1
Carnation ringspot virus [9] = experiment: Antiviral activity against Carnation ringspot virus infected compound-treated sap in Saponaria vaccaria at 7% incubated for 60 secs prior to inoculation measured after 6 weeks in green house conditions by non-isotopic molecular hybridisation assay; outline: as §1
Carnation ringspot virus [10] = experiment: Antiviral activity against Carnation ringspot virus infected compound-treated sap in Saponaria vaccaria at 3% incubated for 60 secs prior to inoculation measured after 6 weeks in green house conditions by non-isotopic molecular hybridisation assay; outline: as §1
[11] = test system: Carnation vein mottle virus; experiment: Antiviral activity against Carnation vein mottle virus infected compound-treated sap in Saponaria vaccaria at 7% incubated for 60 secs prior to inoculation measured after 6 weeks in green house conditions by non-isotopic molecular hybridisation assay; outline: as §1
[12] = test system: Carnation vein mottle virus; experiment: Antiviral activity against Carnation vein mottle virus infected compound-treated sap in Saponaria vaccaria at 3% incubated for 60 secs prior to inoculation measured after 6 weeks in green house conditions by non-isotopic molecular hybridisation assay; outline: as §1
[13] = test system: Carnation etched ring virus; experiment: Antiviral activity against Carnation etched ring virus infected compound-treated sap in Saponaria vaccaria at 3% incubated for 60 secs prior to inoculation measured after 6 weeks in green house conditions by non-isotopic molecular hybridisation assay; outline: as §1
Carnation latent virus [14] = experiment: Antiviral activity against Carnation latent virus infected compound-treated sap in Saponaria vaccaria at 7% incubated for 60 secs prior to inoculation measured after 6 weeks in green house conditions by non-isotopic molecular hybridisation assay; outline: as §1
Carnation latent virus [15] = experiment: Antiviral activity against Carnation latent virus infected compound-treated sap in Saponaria vaccaria at 3% incubated for 60 secs prior to inoculation measured after 6 weeks in green house conditions by non-isotopic molecular hybridisation assay; outline: as §1
[16] = test system: Carnation etched ring virus; experiment: Antiviral activity against Carnation etched ring virus infected compound-treated sap in Saponaria vaccaria at 7% incubated for 60 secs prior to inoculation measured after 6 weeks in green house conditions by non-isotopic molecular hybridisation assay; outline: as §1
Carnation mottle virus [17] = experiment: Antiviral activity against Carnation mottle virus infected compound-treated sap in Saponaria vaccaria at 7% incubated for 60 secs prior to inoculation measured after 6 weeks in green house conditions by non-isotopic molecular hybridisation assay; outline: as §1
Carnation mottle virus [18] = experiment: Antiviral activity against Carnation mottle virus infected compound-treated sap in Saponaria vaccaria at 3% incubated for 60 secs prior to inoculation measured after 6 weeks in green house conditions by non-isotopic molecular hybridisation assay; outline: as §1

SMILES | Activity [1] | Activity (Carnation ringspot virus [2]) | Activity [3] | Activity (Carnation latent virus [4]) | Activity [5] | Activity (Carnation mottle virus [6]) | Activity [7] | Activity [8] | Activity (Carnation ringspot virus [9]) | Activity (Carnation ringspot virus [10]) | Activity [11] | Activity [12] | Activity [13] | Activity (Carnation latent virus [14]) | Activity (Carnation latent virus [15]) | Activity [16] | Activity (Carnation mottle virus [17]) | Activity (Carnation mottle virus [18])
O=P([O-])([O-])O.[Na+].[Na+] | inactive | inactive | Active | inactive | inactive | inactive | – | – | – | – | – | – | – | – | – | – | – | –
OCl | Active | inactive | Active | Active | Active | inactive | inactive | Active | Active | inactive | Active | Active | Active | Active | Active | Active | Active | inactive
